The record followed here is ChEMBL document CHEMBL4706579, “Novel quinazolinone inhibitors of the Pseudomonas aeruginosa quorum sensing transcriptional regulator PqsR” (Eur J Med Chem, 2020).

pIC50: −log10 of the molar value. Active and inactive are the calls of the source. No cut-off for these calls is given here. A value given as a limit tells only on which side of the number the result lay.

The target of data set [1] is T1, Transcriptional regulator MvfR (Pseudomonas aeruginosa PA14) (UniProt A0A072ZLE6).
T1 sequence (whole entry): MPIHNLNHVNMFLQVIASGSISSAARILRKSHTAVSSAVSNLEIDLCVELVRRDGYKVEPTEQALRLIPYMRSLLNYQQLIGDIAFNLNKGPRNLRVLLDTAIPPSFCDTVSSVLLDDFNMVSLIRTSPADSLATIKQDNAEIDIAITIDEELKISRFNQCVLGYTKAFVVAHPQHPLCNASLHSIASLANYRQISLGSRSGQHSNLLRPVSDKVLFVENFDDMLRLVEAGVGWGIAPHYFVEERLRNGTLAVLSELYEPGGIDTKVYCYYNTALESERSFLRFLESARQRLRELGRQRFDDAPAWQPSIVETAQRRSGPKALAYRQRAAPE
As to the kind of experiment: Inhibition of PqsR in Pseudomonas aeruginosa PAO1 L harboring mCTX:PpqsA-lux fusion protein assessed as remaining enzyme activity at 10 uM and measured every 30 mins for 24 hrs by spot test relative to control. In a few lines: (§1)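 Chromosomal mCTX:PpqsA-lux reporter strain in LB, overnight culture (OD600 2.0–3.0) diluted to OD600 0.02 and mixed 1:1 with compound, final 10 μM, at least triplicate wells. Run at 37 °C for 24 h, with OD600 and luminescence read every 30 min. Luminescence/OD600 taken at the luminescence peak (8–9 h) and normalised to the 0.1% DMSO control (100%).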

Data set [2] deals with T1, Transcriptional regulator MvfR (Pseudomonas aeruginosa PA14). As to the kind of experiment: Inhibition of PqsR in Pseudomonas aeruginosa PA14 harboring mCTX:PpqsA-lux fusion assessed as remaining activity at 10 uM incubated for 24 hrs by spot test relative to control. In a few lines: as §1
The target in data set [3] is T2, Transcriptional regulator MvfR (Pseudomonas aeruginosa PA14, UniProt A0A072ZLE6).
T2 sequence (A0A072ZLE6 whole entry): T1 sequence (whole entry)
As to the kind of experiment: Inhibition of PqsR in Pseudomonas aeruginosa PAO1 L harboring mCTX:PpqsA-lux fusion protein measured every 30 mins for 24 hrs by luminescence reporter gene assay. An outline of the steps: (§2)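 Chromosomal mCTX:PpqsA-lux reporter strain grown overnight to OD600 2.0–3.0, diluted in LB to OD600 0.02 and mixed 1:1 with compound in LB. Ten […] serial concentrations, final 31.6 μM to 1 nM, in triplicate. Run at 37 °C for 24 h with OD600 and luminescence read every 30 min. IC50 from log concentration vs RLU/OD600 at the luminescence peak (8–9 h).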

Data set [4] addresses T2, Transcriptional regulator MvfR. As to the kind of experiment: Inhibition of PqsR in Pseudomonas aeruginosa PA14 harboring mCTX:PpqsA-lux fusion protein measured every 30 mins for 24 hrs by luminescence reporter gene assay. In a few lines:
as §2

A further data set has as its system A549. As to the kind of experiment: Cytotoxicity against human A549 cells assessed as reduction in cell viability at 0.1 to 100 uM after 16 hrs by Alamar blue assay. The data set is classed as cell-based. Conditions: a549, 16 h, dose 0.1-100 µM. An outline of the steps:
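A549 lung epithelial cells kept in DMEM with 10% FBS and 1% penicillin-streptomycin at 37 °C, 5% CO2. Trypsinised at 80% confluence, resuspended in DMEM-F12, seeded at 10,000 cells/well, left 16 h. Compound added (0.1–100 μM), 16 h further incubation. Alamar blue for 5 h, fluorescence ex 510/em 590 nm, normalised to untreated cells.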

For data set [5], the system named is Pseudomonas aeruginosa PA14 PqsR. As to the kind of experiment: Therapeutic index, ratio of cytotoxicity against human A549 cells to IC50 for inhibition of Pseudomonas aeruginosa PA14 PqsR. The data set is classed as toxicity, cell-based. The conditions noted are these: read-out: TI.
The next data set deals with Pseudomonas aeruginosa. As to the kind of experiment: Bactericidal activity against Pseudomonas aeruginosa PAO1 L assessed as inhibition of bacterial growth. It counts as functional, organism-based.
Data set [6] in a line: Solubility of the compound in test buffer at >100 uM. The data set is classed as physicochemical.
Data set [7] deals with T1, Transcriptional regulator MvfR (Pseudomonas aeruginosa PA14). As to the kind of experiment: Inhibition of Pseudomonas aeruginosa PAO1-L PqsR assessed as reduction in pyocyanin production by measuring pyocyanin level at 3 times IC50 incubated for 16 hrs. Set-up: scale not given: the % may be the effect or the level left.
Data set [8] shares this target. As to the kind of experiment: Inhibition of PqsR in Pseudomonas aeruginosa PAO1 L harboring mCTX:PpqsA-lux fusion at 10 uM and measured every 30 mins for 24 hrs by spot test. An outline of the steps:
as §1

As to `CC(C)c1ncc(Cn2cnc3ccc(Cl)cc3c2=O)s1`, the Activity was 65% in [1] and more than 50% in [2].

For `CCCCCCc1nc(Cn2cnc3ccc(Cl)cc3c2=O)cs1`, the pIC50 in [3] is 6.53; in [4], 6.58. Also, the Activity result with A549 is “Non-Toxic”; in data set [7] it was 36%. The selectivity ratio in [5] was more than 377. Moreover, the result with Pseudomonas aeruginosa was inactive. Further, the solubility entry in data set [6] is “Insoluble”.

On to `CC(C)CCc1nc(Cn2cnc3ccc(Cl)cc3c2=O)cs1`, for which the pIC50 in [3] is 5.87; in [4], 6.17. Besides, in the data set with Pseudomonas aeruginosa, the result was inactive.

For the compound `CC(C)Cc1nc(Cn2cnc3ccc(Cl)cc3c2=O)cs1`, the pIC50 in data set [3] was 5.92; in [4] it was 5.88. Further, in the data set with Pseudomonas aeruginosa, the outcome was inactive.

Consider `CC(C)(C)c1nc(Cn2cnc3ccc(Cl)cc3c2=O)cs1`, for which the pIC50 in data set [3] is 6.40; in data set [4], 6.19. Besides, the outcome in the data set on Pseudomonas aeruginosa was inactive.

As to `Cc1nc(Cn2cnc3ccc(Cl)cc3c2=O)cs1`, the results for the Activity in data set [1] and in data set [2] were 83% and more than 50%, respectively.

Regarding `CC(C)c1noc(Cn2cnc3ccc(Cl)cc3c2=O)n1`, the inhibition entry in [8] is “inactive”.

As for `CC(C)c1nc(Cn2cnc3ccc(Cl)cc3c2=O)cs1`, the pIC50 is 5.98 in data set [3] and 5.80 in [4]. Further, the result in the data set on Pseudomonas aeruginosa was inactive.

On to `O=c1c2cc(Cl)ccc2ncn1Cc1cnc(NC2CCCCC2)s1`, for which the values for the Activity in data set [1] and in [2] were 83% and more than 50%, respectively.

With `CC(C)(C)c1nc(Cn2cnc3cc(Cl)ccc3c2=O)cs1`, the negative logarithm of the IC50 (pIC50) in [3] is 5.53. The Activity in data set [2] is more than 50%. Also, the result in the data set on Pseudomonas aeruginosa was inactive.

`CCCCNc1ncc(Cn2cnc3ccc(Cl)cc3c2=O)s1`: the Activity in [1] is 67%; in [2], more than 50%.

Turning to `CN(CCO)c1ncc(Cn2cnc3ccc(Cl)cc3c2=O)s1`, the Activity in data set [1] is 101%; in data set [2] it was more than 50%.

Turning to `CCC(C)Cc1nc(Cn2cnc3ccc(Cl)cc3c2=O)cs1` (configuration not stated), the pIC50 in data set [3] was 5.80; in data set [4], 6.19. In the data set on Pseudomonas aeruginosa, the result was inactive.

For the compound `CCCCCc1nc(Cn2cnc3cc(Cl)ccc3c2=O)cs1`, the Activity was 106% in data set [1] and more than 50% in [2].

Turning to `O=c1c2cc(Cl)ccc2ncn1Cc1csc(/C=C/c2ccco2)n1`, the pIC50 in data set [3] was 5.69; in data set [4] it was 5.54. Also, the outcome in the data set with Pseudomonas aeruginosa was inactive.

In the case of `CC1CCN(c2ncc(Cn3cnc4ccc(Cl)cc4c3=O)s2)CC1`, the Activity in data set [1] is 72%; in [2], more than 50%.

For `O=c1c2cc(Cl)ccc2ncn1Cc1csc(-c2ccc([N+](=O)[O-])cc2)n1`, the Activity in data set [1] is 89%; in [2], more than 50%.

Turning to `CCCCCc1nc(Cn2cnc3ccc(Cl)cc3c2=O)cs1`, the pIC50 is 6.50 in data set [3] and 6.47 in data set [4]. In addition, the Activity result is “Non-Toxic” in the data set on A549 and 23% in data set [7]. In [5], the selectivity ratio is more than 292. Moreover, the outcome in the data set on Pseudomonas aeruginosa was inactive. The solubility result in data set [6] is listed as “Insoluble”.

With `N#CCc1nc(Cn2cnc3ccc(Cl)cc3c2=O)cs1`, the Activity in data set [1] is 104%; in [2] it was more than 50%.

As for `O=c1c2cc(Cl)ccc2ncn1Cc1cnc(Cl)s1`, the Activity in [1] is 95%; in [2], more than 50%.

In the case of `NC(N)=Nc1nc(Cn2cnc3ccc(Cl)cc3c2=O)cs1`, the Activity in data set [1] was 108%; in data set [2] it was more than 50%.

For the compound `O=c1c2cc(Cl)ccc2ncn1Cc1csc(C(F)(F)F)n1`, the Activity in [1] was 52%; in [2], more than 50%.

Regarding `O=c1c2cc(Cl)ccc2ncn1Cc1csc(-c2ccccc2)n1`, the pIC50 in [3] is 6.61; in [4] it was 6.91. For the same compound, the outcome in the data set on Pseudomonas aeruginosa was inactive.

As to `CCCCc1nc(Cn2cnc3ccc(Cl)cc3c2=O)cs1`, the pIC50 in data set [3] is 5.81; in data set [4], 5.76. For the same compound, the outcome in the data set with Pseudomonas aeruginosa was inactive.

In turn, `CC(C)c1nc(Cn2cnc3cc(F)ccc3c2=O)cs1` had a pIC50 in data set [3] of 4.88.

With `CCCCNc1nc(Cn2cnc3ccc(Cl)cc3c2=O)cs1`, the pIC50 in data set [3] was 5.45. Also, the Activity in data set [2] was more than 50%. Moreover, the outcome in the data set on Pseudomonas aeruginosa was inactive.

With `COCCNc1ncc(Cn2cnc3ccc(Cl)cc3c2=O)s1`, the figures for the Activity in [1] and in data set [2] were 85% and more than 50%, respectively.

Turning to `CCc1nc(Cn2cnc3ccc(Cl)cc3c2=O)cs1`, the figures for the Activity in [1] and in data set [2] were 79% and more than 50%, respectively.

Regarding `COCCNc1nc(Cn2cnc3ccc(Cl)cc3c2=O)cs1`, the Activity was 85% in [1] and more than 50% in [2].

Consider `O=c1c2cc(Cl)ccc2ncn1Cc1csc(-c2ccco2)n1`, for which the pIC50 in data set [3] and in data set [4] was 5.88 in each case. Besides, in the data set with Pseudomonas aeruginosa, the result was inactive.

`CCCC(C)c1nc(Cn2cnc3ccc(Cl)cc3c2=O)cs1` (configuration not stated): the pIC50 in data set [3] is 5.95; in [4] it was 6.19. Moreover, in the data set on Pseudomonas aeruginosa, the outcome was inactive.
